OX1R antag-1: OX1R (human) antagonism | inhibition, % at 6.6 µM | OX1R-expressing cells, FRET antagonist read-out | 1.8% of 330,000 active | O43613 | AID 485270; in the data active = inhibition mostly above about 38%, no sharp cut-off; inactive = mostly below about 40%
Target sequence (O43613 whole entry, looked up): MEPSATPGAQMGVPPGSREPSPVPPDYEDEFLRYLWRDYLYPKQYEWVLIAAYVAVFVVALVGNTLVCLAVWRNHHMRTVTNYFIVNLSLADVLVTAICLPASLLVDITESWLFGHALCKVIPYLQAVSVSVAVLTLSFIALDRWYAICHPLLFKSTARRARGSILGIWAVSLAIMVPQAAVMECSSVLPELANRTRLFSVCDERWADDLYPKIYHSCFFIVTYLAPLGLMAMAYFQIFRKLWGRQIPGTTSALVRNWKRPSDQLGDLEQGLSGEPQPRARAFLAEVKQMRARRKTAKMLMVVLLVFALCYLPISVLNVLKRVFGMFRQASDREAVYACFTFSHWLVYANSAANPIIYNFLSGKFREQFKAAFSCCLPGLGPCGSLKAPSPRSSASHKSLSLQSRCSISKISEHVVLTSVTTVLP
TAAR1 antag: human TAAR1 antagonism | CHO RD-HGA16 TAAR1, Fluo-8 calcium fluorescence, antagonist | 1.5% of 360,000 active | inhibition, % at 3 µM;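 active = inhibition above a per-plate cutoff, the mean inhibition of test compounds on that plate plus 3 SD, cut at about 49% in these data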
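System: CHO RD-HGA16 cells bearing hTAAR1. Reagent: EC80 β-phenethylamine stimulus. Schedule: seeding 17-24 h prior, 75-min 37 °C, 30-min RT dye loading. Signal: Fluo-8 intracellular calcium dye fluorescence, real-time kinetic reads. Read-out: % inhibition from peak post-agonist over basal fluorescence ratio. Benchmarks: vehicle wells and EC80 agonist wells. Replicates: n of 1.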
CHO parental Ca: signal in parental CHO cells, OX1R antagonist counter-screen. parental CHO-K1, ATP-induced calcium, Fluo-8 fluorescence. inhibition, % at 5.6 µM. 0.63% of 330,000 active;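 active = inhibition above that plate's mean sample inhibition plus 3 SD, cut at about 26% in these data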
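test system = CHO parental line | reagent = ATP stimulus | measured by = intracellular calcium via Fluo-8 no-wash fluorescent dye | control set = ATP and no-ATP DMSO wells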
TAAR1 ag: agonists of human TAAR1 | CHO RD-HGA16 TAAR1, Fluo-8 calcium fluorescence; vehicle wells 0%, saturating PEA agonist 100% | activation, % at 3 µM | AID 624467 | 0.99% of 360,000 active;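 active = activation above the mean activation of all test compounds in the run plus 3 SD, cut at about 38% in these data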
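Assay system – CHO-derived RD-HGA16 cells with stable Gα16 and human TAAR1 · Compound dosing – one-point dosing at 3 µM (nominal) · Incubation – 17-24 h seeding, 75 min 37 °C dye, 30 min RT · Measured by – kinetic Fluo-8 calcium fluorescence · Control set – DMSO vehicle as 0%, PEA at EC100 as 100% · Repeats – single well for each compound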
OX1R antag-2: blocks the human orexin 1 receptor; O43613; CHO/OX1R cells, Fluo-8 calcium fluorescence, orexin A; inhibition, % at 5 µM; 0.43% of 330,000 active; AID 434989;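 active = inhibition above its plate's threshold, mean inhibition of all tested compounds on the plate plus 3 SD, cut at about 37% in these data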
TAAR1 ag conf: confirmation of human TAAR1 agonists | shares compounds with TAAR1 ag | CHO RD-HGA16 TAAR1, Fluo-8 calcium fluorescence; scaled: DMSO 0%, maximal phenethylamine 100% | activation, % at 3 µM | 82% of 2,400 active;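 active = activation above a cutoff set at the run's mean compound activation plus 3 SD, cut at about 39% in these data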
Ga16 ag counter: nonselective agonism, TAAR1 counter-screen | shares compounds with TAAR1 ag | CHO-Ga16 parental, Fluo-8 calcium fluorescence; normalized to maximal ATP response, DMSO zero | AID 651787 | 50% of 2,400 active | activation, % at 3 µM;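 active = activation above the run cutoff, the mean activation over all tested wells plus 3 SD, cut at about 12% in these data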
TAAR1 desens: human TAAR1 agonist that also desensitizes the receptor; shares compounds with TAAR1 ag; CHO RD-HGA16 hTAAR1, Fluo-8 calcium, beta-PEA response inhibition; inhibition, % at 3 µM; 46% of 2,400 active;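 active = inhibition above the run cutoff, the mean inhibition of all test compounds plus 3 SD, cut at about 49% in these data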;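 note: beta-PEA stimulus applied at its EC80; loss of beta-PEA calcium signal after compound pretreatment read as receptor desensitization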
Ga16 antag count: counter-screen for TAAR1 agonists: nonselective Ga16 antagonists. shares compounds with TAAR1 ag. CHO-Ga16 ATP-induced calcium, Fluo-8 fluorescence. inhibition, % at 3 µM. 39% of 2,400 active;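 active = inhibition above the plate's mean compound inhibition plus 3 SD, computed per plate, cut at about 22% in these data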
A number is an active result. Shown are actives, neighbours in structure and some others; about 3.9% of the full set was active somewhere.

How did CN(Cc1ccccc1)C(=O)[C@@H]1CCCN1C(=O)[C@@H]1CCCN1C(=O)c1ccccc1 do in these assays?
TAAR1 antag: inactive; TAAR1 ag: inactive

What do the screens show for `Cc1cc(C)nc(OC(C(=O)O)C(OCCc2ccccc2)(c2ccc(F)cc2)c2ccc(F)cc2)n1` (stereo unspecified)?
OX1R antag-1: inactive; TAAR1 antag: inactive; CHO parental Ca: inactive; TAAR1 ag: 122; OX1R antag-2: inactive; TAAR1 ag conf: 128; Ga16 ag counter: 90; TAAR1 desens: inactive; Ga16 antag count: inactive

Results for COc1ccc(NC(=S)N2CCCC(c3nc4ccc(C)cc4[nH]3)C2)cc1 (stereo unspecified) ?
OX1R antag-1: inactive; TAAR1 antag: inactive; CHO parental Ca: inactive; TAAR1 ag: inactive; OX1R antag-2: inactive

How did O=c1c2ccccc2sc2ccccc12 do in these assays?
TAAR1 antag: inactive; TAAR1 ag: inactive

Results for Cc1nnn(-c2nonc2N)c1C(=O)NNC(=O)c1ccc(Cl)c(Cl)c1 ?
OX1R antag-1: inactive; TAAR1 antag: inactive; CHO parental Ca: inactive; TAAR1 ag: 55; OX1R antag-2: inactive; TAAR1 ag conf: 72; Ga16 ag counter: inactive; TAAR1 desens: inactive; Ga16 antag count: inactive

What do the screens show for `CC(C)[C@@H]1CC[C@@H](C)C[C@H]1OC[B-](F)(F)F`?
TAAR1 antag: inactive; TAAR1 ag: inactive

How did COc1cc(/C=C2\SC(=Nc3ccc(Cl)c(C(=O)O)c3)NC2=O)c(Br)c(Br)c1O do in these assays?
TAAR1 antag: 76; TAAR1 ag: 98; TAAR1 ag conf: 49; Ga16 ag counter: 58; TAAR1 desens: 57; Ga16 antag count: 70

What do the screens show for `OCCN1CCN(c2ncnc3c2c(-c2ccccc2)cn3-c2ccc(Br)cc2)CC1`?
OX1R antag-1: inactive; TAAR1 antag: inactive; CHO parental Ca: inactive; TAAR1 ag: inactive; OX1R antag-2: inactive

How did Cc1cccc(S(=O)(=O)C(C#N)c2nc3ccccc3nc2N2CCOCC2)c1 (stereo unspecified) do in these assays?
OX1R antag-1: inactive; TAAR1 antag: inactive; CHO parental Ca: inactive; TAAR1 ag: inactive; OX1R antag-2: inactive

How did N#Cc1cccc(C(=O)C(=O)N2CCN(c3ccccc3)CC2)c1 do in these assays?
TAAR1 antag: inactive; TAAR1 ag: inactive

How did CNc1oc(-c2ccccc2Cl)nc1C#N do in these assays?
OX1R antag-1: inactive; TAAR1 antag: inactive; CHO parental Ca: inactive; TAAR1 ag: inactive; OX1R antag-2: inactive

How did CCOc1ccc(NS(=O)(=O)c2ccc(C(=O)NCc3ccccn3)cc2)cc1 do in these assays?
OX1R antag-1: inactive; TAAR1 antag: inactive; CHO parental Ca: inactive; TAAR1 ag: 71; OX1R antag-2: inactive; TAAR1 ag conf: 120; Ga16 ag counter: 59; TAAR1 desens: 67; Ga16 antag count: 30

How did Cc1cc(NC(=O)CCSc2nc(-c3ccco3)cc(C(F)(F)F)n2)no1 do in these assays?
OX1R antag-1: inactive; TAAR1 antag: inactive; CHO parental Ca: inactive; TAAR1 ag: inactive; OX1R antag-2: inactive

Results for Cc1n[nH]c(C)c1N1C(=O)c2cccc3c(N4CCCCCC4)ccc(c23)C1=O ?
OX1R antag-1: inactive; TAAR1 antag: 82; CHO parental Ca: 76; TAAR1 ag: 148; OX1R antag-2: 90; TAAR1 ag conf: 88; Ga16 ag counter: 119; TAAR1 desens: 74; Ga16 antag count: 82

Results for CCCN1CCN(CCCNC(=O)Cn2nc(C)n3c(cc4cc(F)ccc43)c2=O)CC1 ?
OX1R antag-1: inactive; TAAR1 antag: inactive; CHO parental Ca: inactive; TAAR1 ag: inactive; OX1R antag-2: inactive

What do the screens show for `O=C(NCC(=O)N(CCc1ccccc1)C(C(=O)NC1CCCC1)c1cccnc1)c1ccco1` (stereo unspecified)?
OX1R antag-1: inactive; CHO parental Ca: inactive; OX1R antag-2: inactive

What do the screens show for `CCOC(=O)c1ccc(N=C2SC(C(=O)NC)CC(=O)N2Cc2ccc(F)cc2)cc1` (stereo unspecified)?
OX1R antag-1: inactive; TAAR1 antag: inactive; CHO parental Ca: inactive; TAAR1 ag: inactive; OX1R antag-2: inactive

Results for COc1cccc(-c2nc(NCc3ccco3)c3ccccc3n2)c1O ?
OX1R antag-1: inactive; TAAR1 antag: inactive; CHO parental Ca: inactive; TAAR1 ag: inactive; OX1R antag-2: inactive

What do the screens show for `Cc1ccc(NS(=O)(=O)c2ccc(C(=O)NCc3ccccn3)cc2)cc1`?
OX1R antag-1: inactive; TAAR1 antag: inactive; CHO parental Ca: inactive; TAAR1 ag: 96; OX1R antag-2: inactive; TAAR1 ag conf: 110; Ga16 ag counter: 60; TAAR1 desens: 54; Ga16 antag count: 31

How did O=C(Nc1cccn(Cc2ccccc2)c1=O)NC1CCCCC1 do in these assays?
OX1R antag-1: inactive; TAAR1 antag: inactive; CHO parental Ca: inactive; TAAR1 ag: 43; OX1R antag-2: inactive; TAAR1 ag conf: 77; Ga16 ag counter: 40; TAAR1 desens: inactive; Ga16 antag count: inactive

How did N#C/C(=C/c1cccc(O)c1)C(=O)NCc1ccc(Cl)cc1 do in these assays?
OX1R antag-1: inactive; TAAR1 antag: inactive; CHO parental Ca: inactive; TAAR1 ag: inactive; OX1R antag-2: inactive

What do the screens show for `Cc1nnc(SCC(=O)NCCC2=CCCCC2)[nH]c1=O`?
OX1R antag-1: inactive; TAAR1 antag: 69; CHO parental Ca: inactive; TAAR1 ag: 74; OX1R antag-2: inactive; TAAR1 ag conf: 95; Ga16 ag counter: inactive; TAAR1 desens: 88; Ga16 antag count: inactive

How did COc1cccc(-c2nnc(SCC(=O)Nc3cc(C)ccc3OC)n2N)c1 do in these assays?
OX1R antag-1: inactive; TAAR1 antag: inactive; CHO parental Ca: inactive; TAAR1 ag: inactive; OX1R antag-2: inactive

Results for CC1(c2ccccc2)NC(=O)N(CC(=O)N2CCc3ccccc32)C1=O (stereo unspecified) ?
TAAR1 antag: inactive; TAAR1 ag: 48; TAAR1 ag conf: inactive; Ga16 ag counter: inactive; TAAR1 desens: inactive; Ga16 antag count: inactive

Compound activity from PubChem BioAssay.
